Consider one compound from ChEMBL document CHEMBL5500386, “Design, synthesis and bioactivity evaluation of 4-hydroxycoumarin derivatives as potential anti-inflammatory agents against acute lung injury and colitis” (Eur J Med Chem, 2024).

Data set [1] is described as follows: AUC (0 to infinity) in male Sprague-Dawley rat at 1 mg/kg, iv measured upto 24 hrs by triple quadrupole mass spectrometric analysis. It is filed as ADME, organism-based. To be noted: in vivo. The method in brief: (§1)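 Male SD rats (8 weeks, 200 g ± 20 g), n = 3 per route. Oral: 10 mg/kg by gavage in 0.05 % DMSO/normal saline, tail-vein blood at 13 times from 10 min to 24 h. IV: 1 mg/kg tail vein in 5 % DMSO/30 % PEG400/65 % saline, 14 samples from 5 min to 24 h. Heparinised plasma precipitated with acetonitrile containing internal standard. Non-compartmental analysis on mean concentrations.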

A short description of data set [2]: Half life in male Sprague-Dawley rat at 10 mg/kg, po measured upto 24 hrs by triple quadrupole mass spectrometric analysis. The settings on record: in vivo. It is filed as ADME, organism-based. The method in brief:
as §1

For data set [3], the system named is Mus musculus. The data set is described as follows: Protection against LPS-induced C57BL/6 mouse model of acute lung injury assessed as reduction in inflammatory cell infiltration in lung at 20 mg/kg, po administered 3 times for every 12 hrs followed by LPS stimulation at 5 mg/kg and measured after 6 hrs by immunohistochemical staining based analysis. It is filed as functional, organism-based. To be noted: time 30.0 hrs. The method in brief:
(§2)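 LPS-induced ALI in C57BL/6 mice: 20 mg/kg orally three times at 12 h intervals, then intratracheal LPS 5 mg/kg, lungs taken at 6 h. F4/80 IHC: xylene deparaffinisation, citrate pH 6 retrieval for 25 min, primary antibody at 4 °C for 12 h, secondary 1:2000, DAB and hematoxylin. Viewed at ×20.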

Data set [4] has as its system Mus musculus. The data set is described as follows: Antiinflammatory activity in DSS-induced male C57BL/6 mouse model of inflammatory bowel disease assessed as reduction in F4/80 positive cell population in intestine at 20 mg/kg, IG administered with compound and DSS for 7 days followed by DSS replacement with distilled water for 3 days by immunohistochemistry staining based analysis. The data set is classed as functional, organism-based. The settings on record: time 10.0 day. The method in brief: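 DSS colitis in C57BL/6 mice (2.5 % DSS for 7 days, then water for 3 days), 20 mg/kg po daily in DMSO/CMC-Na, n = 6. Colon fixed in 4 % formaldehyde. For IHC: deparaffinised in xylene, antigen retrieval by boiling in citrate buffer pH 6 for 25 min, primary antibody at 4 °C for 12 h, secondary 1:2000, then DAB with hematoxylin counterstain.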

Data set [5] is described as follows: AUC (0 to t) in male Sprague-Dawley rat at 10 mg/kg, po measured upto 24 hrs by triple quadrupole mass spectrometric analysis. The data set is classed as ADME, organism-based. To be noted: in vivo. The method in brief: as §1
Data set [6] is described as follows: Acute toxicity in male ICR mouse assessed as adverse effects at 500 to 1000 mg/kg, po administered daily for 10 days and measured daily. It is filed as organism-based. To be noted: in vivo, 240 h, dose 500-1000 mg/kg, time 10 day. The method in brief: (§3)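 Male ICR mice (8 weeks, 30 g ± 2 g), acclimatised 1 week, randomised into 1000 mg/kg, 500 mg/kg and untreated control groups (n = 24 total). Dosed by daily gavage, compound dissolved in 0.5 % DMSO then added to normal saline. Body weight and behaviour recorded daily. Euthanised after 10 days; heart, liver, spleen, lung and kidney examined by H&E staining.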

A short description of data set [7]: Oral bioavailability in male Sprague-Dawley rat at 10 mg/kg measured upto 24 hrs by triple quadrupole mass spectrometric analysis. To be noted: in vivo. The data set is classed as ADME, organism-based. The method in brief: as §1
The nature of data set [8]: Cmax in male Sprague-Dawley rat at 1 mg/kg, iv measured upto 24 hrs by triple quadrupole mass spectrometric analysis. It is filed as ADME, organism-based. The settings on record: in vivo. The method in brief: as §1
The test system of data set [9] is Mus musculus. Nature of the data set: Protection against LPS-induced C57BL/6 mouse model of acute lung injury assessed as reduction in destruction of the alveolar cell structure at 20 mg/kg, po administered 3 times for every 12 hrs followed by LPS stimulation at 5 mg/kg and measured after 6 hrs by H and E staining based analysis. The data set is classed as functional, organism-based. The settings on record: time 30.0 hrs. The method in brief: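 LPS-induced ALI in C57BL/6 mice: 20 mg/kg orally three times at 12 h intervals, then intratracheal LPS 5 mg/kg, killed at 6 h. Lungs paraffin-embedded, cut into 5 μm sections and H&E stained. Viewed at ×20.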

Data set [10] is described as follows: Acute toxicity in male ICR mouse assessed as histopathological changes in spleen at 500 to 1000 mg/kg, po administered daily for 10 days by H and E staining based analysis. It is filed as organism-based. To be noted: in vivo, 240 h, dose 500-1000 mg/kg, time 10 day. The method in brief: as §3
Data set [11] concerns J774.A1. The data set is described as follows: Antiinflammatory activity in LPS-induced mouse J774.A1 cells assessed as reduction in IL-6 mRNA transcription pretreated for 2 hrs followed by LPS stimulation and measured after 6 hrs by RT-qPCR analysis. The data set is classed as functional, cell-based. The settings on record: dose 2.5-10 µM. The method in brief: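 J774A.1 or THP-1 cells pretreated with compound for 2 h, then LPS 0.5 μg/mL for 6 h, in triplicate. Total RNA extracted and reverse-transcribed. IL-6 quantified by RT-qPCR over 40 cycles and normalised to β-actin.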
(In general: Real-time PCR tracks product formation cycle by cycle.)

The subject of data set [12] is Mus musculus. Nature of the data set: Protection against LPS-induced C57BL/6 mouse model of acute lung injury assessed as reduction in thickening of the alveolar septum at 20 mg/kg, po administered 3 times for every 12 hrs followed by LPS stimulation at 5 mg/kg and measured after 6 hrs by immunohistochemical staining based analysis. The data set is classed as functional, organism-based. To be noted: time 30.0 hrs. The method in brief: as §2

The nature of data set [13]: Acute toxicity in male ICR mouse assessed as reduction in body weight at 500 to 1000 mg/kg, po administered daily for 10 days and measured daily for 2 to 10 days. The data set is classed as organism-based. The settings on record: in vivo, 240 h, dose 500-1000 mg/kg, time 10 day. The method in brief: as §3
The nature of data set [14]: Acute toxicity in male ICR mouse assessed as reduction in body weight at 500 to 1000 mg/kg, po administered daily and measured on day 1. The data set is classed as organism-based. To be noted: in vivo, 24 h, dose 500-1000 mg/kg, time 1 day. The method in brief:
as §3

The test system of data set [15] is J774.A1. Nature of the data set: Antiinflammatory activity in LPS-induced mouse J774.a1 cells assessed as inhibition of IL-6 production at 10 uM pretreated for 2 hrs followed by LPS stimulation and measured after 30 mins by ELISA relative to control. The data set is classed as functional. To be noted: time 2.5 hrs. The method in brief: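 J774A.1 cells (DMEM, 10 % FBS, 37 °C) treated with 10 μM compound or 4-HC for 2 h, then LPS. After 30 min, IL-6 in medium measured by ELISA. Result is % inhibition, mean ± SEM of three independent experiments.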
A general note: An ELISA detects its analyte on a solid surface through an enzyme-linked reagent.

Data set [16] addresses Mitogen-activated protein kinase 9 (Homo sapiens) (UniProt P45984). The data set is described as follows: Inhibition of JNK2 (unknown origin) at 10 uM relative to control.
The nature of data set [17]: AUC (0 to t) in male Sprague-Dawley rat at 1 mg/kg, iv measured upto 24 hrs by triple quadrupole mass spectrometric analysis. It is filed as ADME, organism-based. The settings on record: in vivo. The method in brief:
as §1

The nature of data set [18]: Half life in male Sprague-Dawley rat at 1 mg/kg, iv measured upto 24 hrs by triple quadrupole mass spectrometric analysis. To be noted: in vivo. The data set is classed as ADME, organism-based. The method in brief:
as §1

Data set [19] concerns Mus musculus. Nature of the data set: Protection against LPS-induced C57BL/6 mouse model of acute lung injury assessed as reduction in IL-6 level in BALF at 20 mg/kg, po administered 3 times for every 12 hrs followed by LPS stimulation at 5 mg/kg and measured after 6 hrs by ELISA. It is filed as functional, organism-based. The settings on record: time 30.0 hrs. The method in brief: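 C57BL/6 mice, 6 per group. Gavaged at 20 mg/kg three times at 12 h intervals; controls received saline, and dexamethasone 20 mg/kg served as reference. After the last dose, LPS 5 mg/kg given intratracheally. At 6 h, blood collected for serum IL-6 by ELISA. Left lung lavaged with 3 × 200 μL saline, and BALF assayed for IL-6, total protein and neutrophil count. Mean ± SEM, n = 6.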

The nature of data set [20]: AUC (0 to infinity) in male Sprague-Dawley rat at 10 mg/kg, po measured upto 24 hrs by triple quadrupole mass spectrometric analysis. The settings on record: in vivo. It is filed as ADME, organism-based. The method in brief: as §1

Active and inactive are the calls of the source. The calls are words filed in the database; no cut-off is given here.

Sequence of Mitogen-activated protein kinase 9 (Homo sapiens) (P45984 whole entry, looked up): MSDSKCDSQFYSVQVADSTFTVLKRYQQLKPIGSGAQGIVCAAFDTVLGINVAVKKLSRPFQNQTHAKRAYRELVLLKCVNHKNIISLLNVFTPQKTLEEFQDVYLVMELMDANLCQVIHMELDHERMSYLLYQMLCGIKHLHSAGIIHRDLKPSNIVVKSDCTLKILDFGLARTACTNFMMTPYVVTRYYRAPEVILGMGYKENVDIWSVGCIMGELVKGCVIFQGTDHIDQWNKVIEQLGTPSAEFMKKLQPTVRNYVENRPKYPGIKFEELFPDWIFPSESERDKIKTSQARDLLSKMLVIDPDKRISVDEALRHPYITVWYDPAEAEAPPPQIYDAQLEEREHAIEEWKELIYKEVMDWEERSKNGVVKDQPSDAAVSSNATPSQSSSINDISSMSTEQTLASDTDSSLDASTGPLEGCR

In the case of `CC(=O)N1CCN(CCOc2cc(=O)oc3ccccc23)CC1`, the results for the AUC(0-inf) in data set [1] and in data set [20] were 1020 ng·h/mL and 3260 ng·h/mL, respectively. Moreover, the figures for the half-life in data set [2] and in data set [18] were 142 min and 18.6 min, respectively. In addition, the outcome with Mus musculus [3], with Mus musculus [4], with Mus musculus [9], in the data set on Mus musculus [12] and in the data set on Mus musculus [19] was Active. Besides, the AUC(0-t) (as a rule, the area under the concentration-time curve up to a stated or last time point) at 24 h in data set [5] is 2670 ng·h/mL; in data set [17] it was 929 ng·h/mL. Also, the Activity entry in [6] is “Non-Toxic”; in data set [10], “Non-Toxic”; in the data set with J774.A1 [11] it was “Dose-Dependent Effect”; in [13] it was “Non-Toxic”; in data set [14], “Toxic”. Further, the bioavailability (as a rule, the share of a dose that reaches the circulation, judged against a reference dose that is usually intravenous) in data set [7] was 28.7%. Also, the peak level in data set [8] (Cmax) was 2030 ng/mL. In the data set with J774.A1 [15], the inhibition – broadly, the share of the control response that was lost under treatment – at 10 µM was 51.6%. In addition, the inhibition in data set [16] was determined as 5.93%.
